Source: PMC8526772 (The Journal of Biological Chemistry, 2021)
Substitutions are numbered along the chain they refer to.

Columns and labels:
Experiment in all cases: fluorescence-binding assay
JHAMT2 = target: T1, JHAMT2 (Bombyx mori, UniProt A0A8M0FGR8)
T1 sequence (A0A8M0FGR8 1-267): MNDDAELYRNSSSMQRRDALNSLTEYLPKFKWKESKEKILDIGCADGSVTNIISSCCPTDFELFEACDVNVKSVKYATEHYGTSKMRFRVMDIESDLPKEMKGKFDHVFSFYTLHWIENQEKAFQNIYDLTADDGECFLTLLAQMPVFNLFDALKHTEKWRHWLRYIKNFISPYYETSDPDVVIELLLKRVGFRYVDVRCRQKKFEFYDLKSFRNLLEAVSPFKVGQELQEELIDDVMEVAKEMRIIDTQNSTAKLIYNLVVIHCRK
Outline: (§1)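 Intrinsic tryptophan fluorescence quenching used 2 μM recombinant B. mori JHAMT (wild type or point mutant) in 20 mM Tris-HCl pH 8.0, 200 mM NaCl, equilibrated 2 min at 25 °C. Ligand was titrated at final 0–1.5 mM SAM (cofactor binding) or 0–0.1 mM FA (substrate binding). Excitation was 280 nm with emission recorded 300–450 nm. Kd was fitted from quenching data as mean ± s.d. of n = 3.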

JHAMT1-D^91A = target: T2, JHAMT1-D^91A (Bombyx mori, UniProt Q767F1, D91A)
T2 sequence (Q767F1 1-278 D91A): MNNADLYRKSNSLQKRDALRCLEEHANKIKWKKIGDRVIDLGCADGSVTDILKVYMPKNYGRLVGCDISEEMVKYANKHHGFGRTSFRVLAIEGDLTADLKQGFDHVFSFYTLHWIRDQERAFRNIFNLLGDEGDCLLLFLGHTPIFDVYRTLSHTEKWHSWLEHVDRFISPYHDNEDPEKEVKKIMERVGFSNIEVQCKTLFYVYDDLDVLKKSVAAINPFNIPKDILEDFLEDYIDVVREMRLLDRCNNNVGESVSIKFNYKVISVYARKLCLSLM
Outline: as §1

JHAMT1 = target: T3, JHAMT1 (Bombyx mori, UniProt Q767F1)
T3 sequence (Q767F1 1-278): T2 sequence (Q767F1 1-278 D91A) with A91D
Outline: as §1

JHAMT2-D^92A = target: T4, JHAMT2-D^92A (Bombyx mori, UniProt A0A8M0FGR8, D92A)
T4 sequence (A0A8M0FGR8 1-267 D92A): T1 sequence (A0A8M0FGR8 1-267) with D92A
Outline: as §1

JHAMT2-T^113A = target: T5, JHAMT2-T^113A (Bombyx mori, UniProt A0A8M0FGR8, T113A)
T5 sequence (A0A8M0FGR8 1-267 T113A): T1 sequence (A0A8M0FGR8 1-267) with T113A
Outline: as §1

JHAMT1-T^112A = target: T6, JHAMT1-T^112A (Bombyx mori, UniProt Q767F1, T112A)
T6 sequence (Q767F1 1-278 T112A): T2 sequence (Q767F1 1-278 D91A) with A91D, T112A
Outline: as §1

C[S+](CC[C@H](N)C(=O)[O-])C[C@H]1O[C@@H](n2cnc3c(N)ncnc32)[C@H](O)[C@@H]1O (stereo partly drawn) [SAM, S-adenosyl-L-methionine]
Kd (JHAMT2): 42.6 ± 5.83 µM | Kd (JHAMT1-D^91A): 229 ± 18.1 µM | Kd (JHAMT1): 38.7 ± 3.42 µM | Kd (JHAMT2-D^92A): 261 ± 18.1 µM | Kd (JHAMT2-T^113A): 144 ± 9.91 µM | Kd (JHAMT1-T^112A): 191 ± 12.7 µM
